Here are results for eight compounds from ChEMBL document CHEMBL3797186, “Single Residue Substitutions That Confer Voltage-Gated Sodium Ion Channel Subtype Selectivity in the NaV1.7 Inhibitory Peptide GpTx-1” (J Med Chem, 2016).

Test [1] has as its target Sodium channel protein type 5 subunit alpha (Homo sapiens, UniProt Q14524). Briefly: Inhibition of human Nav1.5 expressed in HEK293 cells assessed as inward peak current by ion-works quattro patch clamp electrophysiology method. Format: cell-based. In short, it runs like this: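 Stable HEK293 line expressing human NaV1.5, recorded by population patch clamp on the IonWorks Quattro.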

Test [2] has as its target Sodium channel protein type 9 subunit alpha (Homo sapiens, UniProt Q15858). Briefly: Inhibition of human Nav1.7 expressed in HEK293 cells assessed as inward peak current by ion-works quattro patch clamp electrophysiology method. In kind it is cell-based. (Patch clamp records ionic current or voltage across a cell membrane.)

Structures are written as SMILES. pIC50: −log10 of the molar value. Positions of bridges follow the written chain, without caps; N, C: chain ends. Non-standard residues stand in square brackets, D forms with d. Residues, ends and D or L forms follow the SMILES beside them. 1Nal = N[C@@H](Cc1cccc2ccccc12)C(=O)O

Sodium channel protein type 5 subunit alpha, sequence (Q14524 whole entry): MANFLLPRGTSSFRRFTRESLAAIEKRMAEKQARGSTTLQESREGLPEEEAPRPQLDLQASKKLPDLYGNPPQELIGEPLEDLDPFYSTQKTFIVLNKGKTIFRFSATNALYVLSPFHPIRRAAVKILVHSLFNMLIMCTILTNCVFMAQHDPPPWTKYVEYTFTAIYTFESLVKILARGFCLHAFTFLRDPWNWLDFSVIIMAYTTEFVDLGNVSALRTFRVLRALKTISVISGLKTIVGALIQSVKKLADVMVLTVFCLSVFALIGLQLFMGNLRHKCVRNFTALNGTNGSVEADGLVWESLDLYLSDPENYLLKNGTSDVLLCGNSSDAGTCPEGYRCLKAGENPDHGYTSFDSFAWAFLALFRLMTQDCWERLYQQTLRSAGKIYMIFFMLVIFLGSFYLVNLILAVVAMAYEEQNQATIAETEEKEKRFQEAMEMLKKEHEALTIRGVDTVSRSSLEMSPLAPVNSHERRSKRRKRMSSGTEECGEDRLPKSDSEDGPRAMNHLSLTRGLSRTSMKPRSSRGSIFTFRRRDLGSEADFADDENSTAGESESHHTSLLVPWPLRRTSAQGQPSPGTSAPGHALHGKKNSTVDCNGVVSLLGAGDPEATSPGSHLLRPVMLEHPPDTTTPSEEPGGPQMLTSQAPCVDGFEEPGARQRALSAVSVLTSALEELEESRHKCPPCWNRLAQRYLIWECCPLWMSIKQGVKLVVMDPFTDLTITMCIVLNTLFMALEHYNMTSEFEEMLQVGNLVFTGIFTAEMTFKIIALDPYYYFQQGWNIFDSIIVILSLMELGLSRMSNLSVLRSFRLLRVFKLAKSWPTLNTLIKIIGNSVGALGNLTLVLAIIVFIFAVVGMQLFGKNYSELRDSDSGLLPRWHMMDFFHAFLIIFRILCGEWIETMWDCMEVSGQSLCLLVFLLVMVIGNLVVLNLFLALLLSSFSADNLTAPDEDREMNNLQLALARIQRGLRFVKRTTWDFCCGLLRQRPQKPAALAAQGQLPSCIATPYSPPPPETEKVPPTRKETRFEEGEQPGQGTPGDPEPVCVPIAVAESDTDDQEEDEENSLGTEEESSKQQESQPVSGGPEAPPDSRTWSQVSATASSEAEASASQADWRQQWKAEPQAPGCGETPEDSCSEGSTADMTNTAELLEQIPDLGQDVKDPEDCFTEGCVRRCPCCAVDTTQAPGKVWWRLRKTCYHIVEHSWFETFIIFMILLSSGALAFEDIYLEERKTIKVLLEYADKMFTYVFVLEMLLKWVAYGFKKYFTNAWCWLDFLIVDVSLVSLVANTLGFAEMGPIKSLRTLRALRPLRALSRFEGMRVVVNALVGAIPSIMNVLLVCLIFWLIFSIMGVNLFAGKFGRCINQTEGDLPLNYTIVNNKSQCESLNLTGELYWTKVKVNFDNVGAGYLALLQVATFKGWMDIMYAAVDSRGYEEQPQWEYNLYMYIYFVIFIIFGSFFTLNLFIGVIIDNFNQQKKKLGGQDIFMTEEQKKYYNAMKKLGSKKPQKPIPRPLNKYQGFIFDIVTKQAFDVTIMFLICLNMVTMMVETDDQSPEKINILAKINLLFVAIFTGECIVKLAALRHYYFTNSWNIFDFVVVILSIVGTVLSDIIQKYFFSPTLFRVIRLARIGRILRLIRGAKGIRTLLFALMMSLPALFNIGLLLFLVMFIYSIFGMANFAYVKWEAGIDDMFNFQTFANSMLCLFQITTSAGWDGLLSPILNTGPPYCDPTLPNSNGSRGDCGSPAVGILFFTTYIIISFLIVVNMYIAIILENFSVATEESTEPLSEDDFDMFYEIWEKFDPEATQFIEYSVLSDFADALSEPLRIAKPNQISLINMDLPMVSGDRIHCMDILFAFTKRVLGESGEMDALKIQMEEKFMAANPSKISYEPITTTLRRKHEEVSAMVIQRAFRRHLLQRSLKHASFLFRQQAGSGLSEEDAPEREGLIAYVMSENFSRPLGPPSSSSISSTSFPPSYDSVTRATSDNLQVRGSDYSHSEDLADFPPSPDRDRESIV
Sodium channel protein type 9 subunit alpha, sequence (Q15858 whole entry): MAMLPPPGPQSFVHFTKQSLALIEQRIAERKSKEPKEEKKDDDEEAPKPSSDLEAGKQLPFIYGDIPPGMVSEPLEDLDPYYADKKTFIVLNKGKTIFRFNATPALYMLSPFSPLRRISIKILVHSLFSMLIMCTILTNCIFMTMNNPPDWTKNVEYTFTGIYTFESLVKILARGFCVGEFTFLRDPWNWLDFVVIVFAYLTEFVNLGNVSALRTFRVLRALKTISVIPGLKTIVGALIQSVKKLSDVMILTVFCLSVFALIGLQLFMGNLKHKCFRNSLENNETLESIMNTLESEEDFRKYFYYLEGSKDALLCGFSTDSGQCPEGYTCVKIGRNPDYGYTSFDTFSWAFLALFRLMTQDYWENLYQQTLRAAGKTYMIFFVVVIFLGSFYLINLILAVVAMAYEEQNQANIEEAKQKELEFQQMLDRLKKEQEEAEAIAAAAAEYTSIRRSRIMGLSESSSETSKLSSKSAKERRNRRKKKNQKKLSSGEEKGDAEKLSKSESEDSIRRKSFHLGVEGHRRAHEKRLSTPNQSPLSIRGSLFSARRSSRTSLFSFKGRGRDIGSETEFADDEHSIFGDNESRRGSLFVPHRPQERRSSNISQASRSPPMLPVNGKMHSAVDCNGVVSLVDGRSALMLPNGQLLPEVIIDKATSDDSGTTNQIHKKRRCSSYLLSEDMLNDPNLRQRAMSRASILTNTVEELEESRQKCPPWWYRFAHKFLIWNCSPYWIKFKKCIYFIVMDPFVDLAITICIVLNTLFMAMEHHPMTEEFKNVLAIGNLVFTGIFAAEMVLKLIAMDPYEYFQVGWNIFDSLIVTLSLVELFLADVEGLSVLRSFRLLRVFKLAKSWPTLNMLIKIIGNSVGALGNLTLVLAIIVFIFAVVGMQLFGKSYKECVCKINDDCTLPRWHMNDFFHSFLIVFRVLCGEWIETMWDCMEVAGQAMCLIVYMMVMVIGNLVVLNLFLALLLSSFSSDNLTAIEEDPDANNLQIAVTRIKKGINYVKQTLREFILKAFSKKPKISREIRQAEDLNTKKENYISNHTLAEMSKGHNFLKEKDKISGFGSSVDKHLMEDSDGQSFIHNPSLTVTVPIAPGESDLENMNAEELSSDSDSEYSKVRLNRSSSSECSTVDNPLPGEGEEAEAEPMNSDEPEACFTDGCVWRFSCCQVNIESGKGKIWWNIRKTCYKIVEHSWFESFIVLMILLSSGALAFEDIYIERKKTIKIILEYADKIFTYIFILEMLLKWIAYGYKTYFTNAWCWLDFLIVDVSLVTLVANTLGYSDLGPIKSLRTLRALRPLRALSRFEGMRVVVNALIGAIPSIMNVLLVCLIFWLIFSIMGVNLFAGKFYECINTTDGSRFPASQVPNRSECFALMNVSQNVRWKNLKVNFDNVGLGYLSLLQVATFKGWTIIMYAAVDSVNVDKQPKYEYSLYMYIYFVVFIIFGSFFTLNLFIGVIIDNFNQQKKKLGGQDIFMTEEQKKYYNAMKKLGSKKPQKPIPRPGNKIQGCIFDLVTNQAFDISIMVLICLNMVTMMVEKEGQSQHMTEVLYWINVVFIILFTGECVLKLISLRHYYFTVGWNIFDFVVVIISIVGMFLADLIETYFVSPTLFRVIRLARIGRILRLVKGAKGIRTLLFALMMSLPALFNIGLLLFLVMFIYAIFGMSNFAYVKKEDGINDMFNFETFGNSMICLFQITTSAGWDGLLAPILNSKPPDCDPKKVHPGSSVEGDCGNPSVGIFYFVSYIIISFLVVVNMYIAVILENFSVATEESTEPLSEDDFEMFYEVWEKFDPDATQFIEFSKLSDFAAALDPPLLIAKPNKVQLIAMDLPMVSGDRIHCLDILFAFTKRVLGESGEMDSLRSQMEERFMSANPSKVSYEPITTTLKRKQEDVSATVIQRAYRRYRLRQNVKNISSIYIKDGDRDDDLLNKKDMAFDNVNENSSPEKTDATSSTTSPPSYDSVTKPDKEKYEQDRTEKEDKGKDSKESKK

One may read the pIC50 as the IC50 on a negative log10 scale, so that one unit is a factor of ten. With `CC[C@H](C)[C@@H]1NC(=O)[C@@H]2CSSC[C@@H]3NC(=O)[C@H](C(C)C)NC(=O)[C@H](CC(C)C)NC(=O)[C@H](CC(N)=O)NC(=O)[C@@H]4CCCN4C(=O)[C@H](CCCNC(=N)N)NC(=O)[C@H](CSSC[C@H](NC(=O)[C@@H](N)CC(=O)O)C(=O)N[C@@H](CC(C)C)C(=O)NCC(=O)N[C@@H](Cc4ccccc4)C(=O)N[C@@H](CCSC)C(=O)N[C@@H](CCCCN)C(=O)N[C@@H](CCCCN)C(=O)N2)NC(=O)[C@H](CSSC[C@@H](C(=O)N[C@@H](CCCCN)C(=O)N[C@@H](Cc2ccc(O)cc2)C(=O)N[C@H](C(=O)N[C@@H](Cc2ccccc2)C(N)=O)C(C)C)NC(=O)[C@H](Cc2c[nH]c4ccccc24)NC(=O)[C@H](CCCCN)NC(=O)[C@H](Cc2c[nH]cn2)NC(=O)[C@H]([C@@H](C)O)NC(=O)[C@H](CCCNC(=N)N)NC(=O)[C@H](CO)NC3=O)NC(=O)[C@H](CCCCN)NC(=O)[C@H](CC(=O)O)NC(=O)[C@H](CC(N)=O)NC(=O)[C@H](CC(=O)O)NC(=O)[C@@H]2CCCN2C1=O` (H-DCLGFMKKCIPDNDKCCRPNLVCSRTHKWCKYVF-NH2; disulfide 2-17, 9-23, 16-30), the negative-log IC50 (pIC50) is below 5.30 in test [1] and 6.27 in test [2].

On to `CC[C@H](C)[C@@H]1NC(=O)[C@@H]2CSSC[C@@H]3NC(=O)[C@H](C(C)C)NC(=O)[C@H](CC(C)C)NC(=O)[C@H](CC(N)=O)NC(=O)[C@@H]4CCCN4C(=O)[C@H](CCCNC(=N)N)NC(=O)[C@H](CSSC[C@H](NC(=O)[C@@H](N)CC(=O)O)C(=O)N[C@@H](CC(C)C)C(=O)NCC(=O)N[C@@H](Cc4ccccc4)C(=O)N[C@@H](CCSC)C(=O)N[C@@H](CCCNC(=N)N)C(=O)N[C@@H](CCCCN)C(=O)N2)NC(=O)[C@H](CSSC[C@@H](C(=O)N[C@@H](CCCCN)C(=O)N[C@@H](Cc2ccc(O)cc2)C(=O)N[C@H](C(=O)N[C@@H](Cc2ccccc2)C(N)=O)C(C)C)NC(=O)[C@H](Cc2c[nH]c4ccccc24)NC(=O)[C@H](CCCCN)NC(=O)[C@H](Cc2cnc[nH]2)NC(=O)[C@H]([C@@H](C)O)NC(=O)[C@H](CCCNC(=N)N)NC(=O)[C@H](CO)NC3=O)NC(=O)[C@H](CCCCN)NC(=O)[C@H](CC(=O)O)NC(=O)[C@H](CCC(=O)O)NC(=O)[C@H](CC(=O)O)NC(=O)[C@@H]2CCCN2C1=O` (H-DCLGFMRKCIPDEDKCCRPNLVCSRTHKWCKYVF-NH2; disulfide 2-17, 9-23, 16-30), for which the negative-log IC50 (pIC50) in test [1] was below 5.30; in test [2] it was 6.55.

For `CC[C@H](C)[C@@H]1NC(=O)[C@@H]2CSSC[C@@H]3NC(=O)[C@H](C(C)C)NC(=O)[C@H](CC(C)C)NC(=O)[C@H](CC(N)=O)NC(=O)[C@@H]4CCCN4C(=O)[C@H](CCCNC(=N)N)NC(=O)[C@H](CSSC[C@H](NC(=O)[C@@H](N)CC(=O)O)C(=O)N[C@@H](CC(C)C)C(=O)NCC(=O)N[C@@H](Cc4ccccc4)C(=O)N[C@@H](CCSC)C(=O)N[C@@H](CCCNC(=N)N)C(=O)N[C@@H](CCCCN)C(=O)N2)NC(=O)[C@H](CSSC[C@@H](C(=O)N[C@@H](CCCCN)C(=O)N[C@@H](Cc2ccc(O)cc2)C(=O)N[C@H](C(=O)N[C@@H](Cc2ccccc2)C(N)=O)C(C)C)NC(=O)[C@H](Cc2c[nH]c4ccccc24)NC(=O)[C@H](CCCCN)NC(=O)[C@H](Cc2cccc4ccccc24)NC(=O)[C@H]([C@@H](C)O)NC(=O)[C@H](CCCNC(=N)N)NC(=O)[C@H](CO)NC3=O)NC(=O)[C@H](CCCCN)NC(=O)[C@H](CC(=O)O)NC(=O)[C@H](CC(N)=O)NC(=O)[C@H](CC(=O)O)NC(=O)[C@@H]2CCCN2C1=O` (H-DCLGFMRKCIPDNDKCCRPNLVCSRT[1Nal]KWCKYVF-NH2; disulfide 2-17, 9-23, 16-30), the values for the pIC50 in test [1] and in test [2] were 6.05 and 6.60, respectively.

For `CC[C@H](C)[C@@H]1NC(=O)[C@@H]2CSSC[C@@H]3NC(=O)[C@H](C(C)C)NC(=O)[C@H](CC(C)C)NC(=O)[C@H](Cc4c[nH]c5ccccc45)NC(=O)[C@@H]4CCCN4C(=O)[C@H](CCCNC(=N)N)NC(=O)[C@H](CSSC[C@H](NC(=O)[C@@H](N)CC(=O)O)C(=O)N[C@@H](CC(C)C)C(=O)NCC(=O)N[C@@H](Cc4ccccc4)C(=O)N[C@@H](CCSC)C(=O)N[C@@H](CCCNC(=N)N)C(=O)N[C@@H](CCCCN)C(=O)N2)NC(=O)[C@H](CSSC[C@@H](C(=O)N[C@@H](CCCCN)C(=O)N[C@@H](Cc2ccc(O)cc2)C(=O)N[C@H](C(=O)N[C@@H](Cc2ccccc2)C(N)=O)C(C)C)NC(=O)[C@H](Cc2c[nH]c4ccccc24)NC(=O)[C@H](CCCCN)NC(=O)[C@H](Cc2cnc[nH]2)NC(=O)[C@H]([C@@H](C)O)NC(=O)[C@H](CCCNC(=N)N)NC(=O)[C@H](CO)NC3=O)NC(=O)[C@H](CCCCN)NC(=O)[C@H](CC(=O)O)NC(=O)[C@H](CC(N)=O)NC(=O)[C@H](CC(=O)O)NC(=O)[C@@H]2CCCN2C1=O` (H-DCLGFMRKCIPDNDKCCRPWLVCSRTHKWCKYVF-NH2; disulfide 2-17, 9-23, 16-30), the negative logarithm of the IC50 (pIC50) in test [1] was below 5.30; in test [2], 7.15.

For the compound `CC[C@@H](C)[C@H]1NC(=O)[C@H]2CSSC[C@@H]3NC(=O)[C@@H](C(C)C)NC(=O)[C@H](CC(C)C)NC(=O)[C@@H](CC(N)=O)NC(=O)[C@@H]4CCCN4C(=O)[C@H](CCCNC(=N)N)NC(=O)[C@H](CSSC[C@H](NC(=O)[C@@H](CC(=O)O)NC(=O)[C@@H](C)N)C(=O)N[C@@H](CC(C)C)C(=O)NCC(=O)N[C@@H](Cc4ccccc4)C(=O)N[C@H](CCSC)C(=O)N[C@@H](CCCNC(=N)N)C(=O)N[C@@H](CCCCN)C(=O)N2)NC(=O)[C@@H](CSSC[C@@H](C(=O)N[C@@H](CCCCN)C(=O)N[C@@H](Cc2ccc(O)cc2)C(=O)N[C@H](C(=O)N[C@@H](Cc2ccccc2)C(N)=O)C(C)C)NC(=O)[C@@H](Cc2c[nH]c4ccccc24)NC(=O)[C@H](CCCCN)NC(=O)[C@H](Cc2cnc[nH]2)NC(=O)[C@@H]([C@H](C)O)NC(=O)[C@@H](CCCNC(=N)N)NC(=O)[C@H](CO)NC3=O)NC(=O)[C@@H](CCCCN)NC(=O)[C@H](CC(=O)O)NC(=O)[C@@H](CC(N)=O)NC(=O)[C@H](CC(=O)O)NC(=O)[C@@H]2CCCN2C1=O`, the results for the negative logarithm of the IC50 (pIC50) in test [1] and in test [2] were below 5.30 and 6.43, respectively.

As to `CC[C@H](C)[C@@H]1NC(=O)[C@@H]2CSSC[C@@H]3NC(=O)[C@H](C(C)C)NC(=O)[C@H](CC(C)C)NC(=O)[C@H](CC(N)=O)NC(=O)[C@@H]4CCCN4C(=O)[C@H](CCCNC(=N)N)NC(=O)[C@H](CSSC[C@H](NC(=O)[C@@H](N)CC(=O)O)C(=O)N[C@@H](CC(C)C)C(=O)NCC(=O)N[C@@H](Cc4ccccc4)C(=O)N[C@@H](CCSC)C(=O)N[C@@H](CCCNC(=N)N)C(=O)N[C@@H](CCCCN)C(=O)N2)NC(=O)[C@@H](CSSC[C@@H](C(=O)N[C@@H](CCCCN)C(=O)N[C@@H](Cc2ccc(O)cc2)C(=O)N[C@H](C(=O)N[C@@H](Cc2ccccc2)C(N)=O)C(C)C)NC(=O)[C@H](Cc2c[nH]c4ccccc24)NC(=O)[C@H](CCCCN)NC(=O)[C@H](Cc2cnc[nH]2)NC(=O)[C@H](C)NC(=O)[C@H](CCCNC(=N)N)NC(=O)[C@H](CO)NC3=O)NC(=O)[C@H](CCCCN)NC(=O)[C@H](CC(=O)O)NC(=O)[C@H](CC(N)=O)NC(=O)[C@H](CC(=O)O)NC(=O)[C@@H]2CCCN2C1=O`, the negative logarithm of the IC50 (pIC50) is below 5.30 in test [1] and 6.59 in test [2].

In the case of `CC[C@H](C)[C@@H]1NC(=O)[C@@H]2CSSC[C@@H]3NC(=O)[C@H](C(C)C)NC(=O)[C@H](CC(C)C)NC(=O)[C@H](CC(N)=O)NC(=O)[C@@H]4CCCN4C(=O)[C@H](CCCNC(=N)N)NC(=O)[C@H](CSSC[C@H](NC(=O)[C@@H](N)CC(=O)O)C(=O)N[C@@H](CC(C)C)C(=O)NCC(=O)N[C@@H](Cc4ccccc4)C(=O)N[C@@H](CCSC)C(=O)N[C@@H](CCCNC(=N)N)C(=O)N[C@@H](CCCCN)C(=O)N2)NC(=O)[C@H](CSSC[C@@H](C(=O)N[C@@H](CCCCN)C(=O)N[C@@H](Cc2ccc(O)cc2)C(=O)N[C@H](C(=O)N[C@@H](Cc2ccccc2)C(N)=O)C(C)C)NC(=O)[C@H](Cc2c[nH]c4ccccc24)NC(=O)[C@H](CCCCN)NC(=O)[C@H](CCCNC(=N)N)NC(=O)[C@H]([C@@H](C)O)NC(=O)[C@H](CCCNC(=N)N)NC(=O)[C@H](CO)NC3=O)NC(=O)[C@H](CCCCN)NC(=O)[C@H](CC(=O)O)NC(=O)[C@H](CC(N)=O)NC(=O)[C@H](CC(=O)O)NC(=O)[C@@H]2CCCN2C1=O` (H-DCLGFMRKCIPDNDKCCRPNLVCSRTRKWCKYVF-NH2; disulfide 2-17, 9-23, 16-30), the results for the pIC50 in test [1] and in test [2] were below 5.30 and 6.35, respectively.

On to `CC[C@H](C)[C@@H]1NC(=O)[C@@H]2CSSC[C@@H]3NC(=O)[C@H](C(C)C)NC(=O)[C@H](CC(C)C)NC(=O)[C@H](CC(N)=O)NC(=O)[C@@H]4CCCN4C(=O)[C@H](CCCNC(=N)N)NC(=O)[C@H](CSSC[C@H](NC(=O)[C@@H](N)CC(=O)O)C(=O)N[C@@H](CC(C)C)C(=O)NCC(=O)N[C@@H](Cc4ccccc4)C(=O)N[C@@H](CCSC)C(=O)N[C@@H](CCCNC(=N)N)C(=O)N[C@@H](CCCCN)C(=O)N2)NC(=O)[C@H](CSSC[C@@H](C(=O)N[C@@H](CCCCN)C(=O)N[C@@H](Cc2ccc(O)cc2)C(=O)N[C@@H](CCCCN)C(=O)N[C@@H](Cc2ccccc2)C(N)=O)NC(=O)[C@H](Cc2c[nH]c4ccccc24)NC(=O)[C@H](CCCCN)NC(=O)[C@H](Cc2cnc[nH]2)NC(=O)[C@H]([C@@H](C)O)NC(=O)[C@H](CCCNC(=N)N)NC(=O)[C@H](CO)NC3=O)NC(=O)[C@H](CCCCN)NC(=O)[C@H](CC(=O)O)NC(=O)[C@H](CC(N)=O)NC(=O)[C@H](CC(=O)O)NC(=O)[C@@H]2CCCN2C1=O` (H-DCLGFMRKCIPDNDKCCRPNLVCSRTHKWCKYKF-NH2; disulfide 2-17, 9-23, 16-30), for which the results for the pIC50 in test [1] and in test [2] were below 5.30 and 7.30, respectively.
